Converted amounts (≈) assume the structure as drawn.
Tests used:
[1] = Selectivity index, ratio of cytotoxic concentration for human HepG2 cells by MTT assay to MIC for Mycobacterium tuberculosis H37Rv ATCC 27294; format: toxicity; conditions: read-out: Selectivity Index
[2] = Stability of the compound in PBS containing 10% DMSO at 37 degC measured after 24 hrs by HPLC analysis; format: physicochemical; conditions: for remaining at 24 h: PBS containing 10% DMSO, read-out: Stability
[3] = Selectivity index, ratio of cytotoxic concentration for African green monkey Vero cells by MTT assay to MIC for Mycobacterium tuberculosis H37Rv ATCC 27294; format: toxicity; conditions: read-out: Selectivity Index
[4] = test system: Mycobacterium tuberculosis; experiment: Antitubercular activity against Mycobacterium tuberculosis H37Rv ATCC 27294 after 7 days by resazurin dye based assay; format: functional; conditions: H37Rv ATCC 27294, 168 h
Method in brief: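 Resazurin microtiter MIC in 7H9 with 10% ADC. Two-fold dilutions from 1 mg/mL DMSO stocks span 25.0–0.05, 10.0–0.02 or 0.02–0.0004 µg/mL, with 2.5% DMSO final. Inoculum is bead-declumped culture grown in 7H9/10% OADC/0.05% Tween 80, diluted to OD600 0.006. Plates run 7 days at 37 °C, then 0.01% resazurin for 48 h. MIC is the lowest concentration preventing the blue-to-pink change. Three independent tests.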

[5] = Cytotoxicity against human HaCaT cells assessed as cell viability at 10 ug/ml after 72 hrs by neutral red uptake assay (reference value: 100%); format: cell-based; conditions: read-out: Activity
Method in brief: (§1)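 Seeding was 2×10^3/well for HepG2 and HaCat and 1×10^3/well for Vero. After 24 h, cells received 10 µg/mL final (2% DMSO) for 72 h at 37 °C, 5% CO2. They were washed with PBS, given neutral red 25 µg/mL in serum-free medium for 3 h, washed, and extracted 30 min with acetic acid/EtOH/water 1:50:49. A540 was read. Viability is relative to 2% DMSO controls; mean ± SEM, three experiments in triplicate.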

[6] = species on record: Danio rerio; experiment: Cardiotoxicity in Zebrafish AB embryos assessed as heart beat rate at 15 uM measured at 2 days post fertilization by stereomicroscopic method (reference value: 128.7 to 146.3 bpm); format: organism-based; conditions: in vivo, 48 h
[7] = Stability of the compound in PBS containing 10% DMSO at 25 degC measured immediately by HPLC analysis; format: physicochemical; conditions: read-out: Stability
[8] = Stability of the compound in PBS containing 10% DMSO at 25 degC measured after 12 hrs by HPLC analysis; format: physicochemical; conditions: buffer
[9] = species on record: Danio rerio; experiment: Induction of neurological impairment in Zebrafish AB embryos assessed as alteration in locomotor activity by measuring swimming activity at 3 to 20 uM measured at 5 days post fertilization; format: organism-based; conditions: in vivo, 120 h
Method in brief: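 Larvae were exposed from 2 hpf in fish water with 1% DMSO. At 5 dpf each larva was placed singly in a well of water or treatment solution. After 1 min acclimation, it was video-tracked for 5 min at 15 positions/s, and distance travelled was scored.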

[10] = Stability of the compound in PBS containing 10% DMSO at 25 degC measured after 24 hrs by HPLC analysis; format: physicochemical; conditions: buffer
[11] = Stability of the compound in PBS containing 10% DMSO at 25 degC measured after 48 hrs by HPLC analysis; format: physicochemical; conditions: buffer
[12] = species on record: Danio rerio; experiment: Toxicity in Zebrafish AB embryos assessed as morphological alteration by measuring effect on ocular distance at 3 to 20 uM measured at 2 to 5 days post fertilization by stereomicroscopic method; format: organism-based; conditions: in vivo
Method in brief: (§2)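 AB embryos are treated from 2 hpf to 5 dpf at 3.0, 15.0 and 20.0 µM in fish water with 1% DMSO, at 28 °C. Controls are fish water and 1% DMSO. Larvae are photographed under a stereomicroscope (3×) at 2 and 5 dpf, n = 30. Body length (µm), ocular distance (µm) and eye surface area (µm²) are measured from the images.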

[13] = Stability of the compound in PBS containing 10% DMSO at 37 degC measured after 9 hrs by HPLC analysis; format: physicochemical; conditions: for remaining at 9 h: PBS containing 10% DMSO, read-out: Stability
[14] = Selectivity index, ratio of cytotoxic concentration for human HaCaT cells by MTT assay to MIC for Mycobacterium tuberculosis H37Rv ATCC 27294; format: toxicity; conditions: read-out: Selectivity Index
[15] = Stability of the compound in PBS containing 10% DMSO at 37 degC measured after 12 hrs by HPLC analysis; format: physicochemical; conditions: read-out: Stability
[16] = Cytotoxicity against African green monkey Vero assessed as cell viability at 10 ug/ml after 72 hrs by neutral red uptake assay (reference value: 100%); format: cell-based; conditions: chlorocebus sabaeus, Vero cells; read-out: Activity; method in brief: as §1
[17] = species on record: Danio rerio; experiment: Cardiotoxicity in Zebrafish AB embryos assessed as heart beat rate at 15 uM measured at 5 days post fertilization by stereomicroscopic method (reference value: 148.1 to 158.2 bpm); format: organism-based; conditions: in vivo, 120 h
[18] = Selectivity index, ratio of cytotoxic concentration for African green monkey Vero cells by neutral red uptake assay to MIC for Mycobacterium tuberculosis H37Rv ATCC 27294; format: toxicity; conditions: read-out: Selectivity Index
[19] = Stability of the compound in PBS containing 10% DMSO at 37 degC measured immediately by HPLC analysis; format: physicochemical; conditions: read-out: Stability
[20] = Stability of the compound in PBS containing 10% DMSO at 37 degC measured after 6 hrs by HPLC analysis; format: physicochemical; conditions: read-out: Stability
[21] = Cytotoxicity against human HepG2 cells assessed as cell viability at 10 ug/ml after 72 hrs by neutral red uptake assay (reference value: 100%); format: cell-based; conditions: read-out: Activity; method in brief: as §1
[22] = Stability of the compound in PBS containing 10% DMSO at 25 degC measured after 3 hrs by HPLC analysis; format: physicochemical; conditions: buffer
[23] = Cytotoxicity against human HaCaT cells assessed as cell viability at 10 ug/ml after 72 hrs by MTT assay (reference value: 100%); format: cell-based; conditions: read-out: Activity
Method in brief: (§3)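 Cells were grown in DMEM with 10% heat-inactivated FBS and penicillin-streptomycin, seeded at 2×10^3/well (HepG2, HaCat) or 1×10^3/well (Vero), then left 24 h. Compound was applied at 10 µg/mL final (2% DMSO) for 72 h at 37 °C, 5% CO2. MTT 1 mg/mL was added for 3 h, formazan dissolved in DMSO, and A595 read. Viability is expressed relative to 2% DMSO wells; mean ± SEM, triplicates, three independent experiments.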

[24] = Selectivity index, ratio of cytotoxic concentration for human HepG2 cells by neutral red uptake assay to MIC for Mycobacterium tuberculosis H37Rv ATCC 27294; format: toxicity; conditions: read-out: Selectivity Index
[25] = Stability of the compound in PBS containing 10% DMSO at 37 degC measured after 48 hrs by HPLC analysis; format: physicochemical; conditions: read-out: Stability
[26] = species on record: Danio rerio; experiment: Cardiotoxicity in Zebrafish AB embryos assessed as heart beat rate at 3 uM measured at 2 days post fertilization by stereomicroscopic method (reference value: 128.7 to 146.3 bpm); format: organism-based; conditions: in vivo, 48 h
[27] = species on record: Danio rerio; experiment: Toxicity in Zebrafish AB embryos assessed as morphological alteration by measuring effect on body length of larvae at 3 to 20 uM measured at 2 to 5 days post fertilization by stereomicroscopic method; format: organism-based; conditions: in vivo; method in brief: as §2
[28] = Cytotoxicity against African green monkey Vero assessed as cell viability at 10 ug/ml after 72 hrs by MTT assay (reference value: 100%); format: cell-based; conditions: chlorocebus sabaeus, Vero cells; read-out: Activity; method in brief: as §3

Compound	selectivity ratio [1]	selectivity ratio [3]	MIC [4]	viability at 72 h, 10 ug/ml [5]	Activity [6]	remaining at 0 h [7]	Stability [8]	Activity [9]	Stability [10]	Stability [11]	Activity [12]	selectivity ratio [14]	remaining at 12 h [15]	viability at 72 h, 10 ug/ml [16]	Activity [17]	selectivity ratio [18]	remaining at 0 h [19]	remaining at 6 h [20]	viability at 72 h, 10 ug/ml [21]	Stability [22]	further results
O=C(CSc1nc2ccccc2c(=O)[nH]1)NC1CCCCC1	≤ 32	≤ 32	0.97 µM (≈ 0.308 µg/mL)	97%	155 bpm	100%	101%	Non-Toxic	109%	126%	Non-Toxic	≤ 32	120%	92%	163 bpm	≤ 32	100%	111%	95%	108%	Stability ([2]; buffer, 24 h): 127%; Stability ([13]; buffer, 9 h): 123%; viability at 72 h, 10 ug/ml [23]: 100%; selectivity ratio [24]: ≤ 32; remaining at 48 h [25]: 111%; Activity [26]: 149.5 bpm; Activity [27]: Non-Toxic; viability at 72 h, 10 ug/ml [28]: 90%
CC1CCCCC1NC(=O)CSc1nc2ccccc2c(=O)[nH]1 (stereo unspecified)	≤ 32	≤ 32	0.94 µM (≈ 0.312 µg/mL)	99%	151.7 bpm	100%	137%	Non-Toxic	138%	142%	Non-Toxic	≤ 32	70%	95%	163.4 bpm	≤ 32	100%	75%	101%	128%	remaining at 24 h [2]: 81%; remaining at 9 h [13]: 71%; viability at 72 h, 10 ug/ml [23]: 100%; selectivity ratio [24]: ≤ 32; remaining at 48 h [25]: 80%; Activity [26]: 156.3 bpm; Activity [27]: Non-Toxic; viability at 72 h, 10 ug/ml [28]: 102%
C[C@H]1CC[C@H](NC(=O)CSc2nc3ccccc3c(=O)[nH]2)CC1	≤ 32	≤ 32	0.24 µM (≈ 0.0795 µg/mL)	97%	134 bpm	100%	47%	Non-Toxic	26%	20%	Non-Toxic	≤ 32	70%	93%	157.4 bpm	≤ 32	100%	87%	97%	76%	remaining at 24 h [2]: 51%; remaining at 9 h [13]: 77%; viability at 72 h, 10 ug/ml [23]: 97%; selectivity ratio [24]: ≤ 32; remaining at 48 h [25]: 50%; Activity [26]: 135.5 bpm; viability at 72 h, 10 ug/ml [28]: 88%
CC1CCCC(NC(=O)CSc2nc3ccccc3c(=O)[nH]2)C1 (stereo unspecified)	≤ 32	≤ 32	0.24 µM (≈ 0.0795 µg/mL)	88%	151.7 bpm	100%	102%	Non-Toxic	100%	95%	Non-Toxic	≤ 32	100%	95%	157.4 bpm	≤ 32	100%	101%	95%	101%	remaining at 24 h [2]: 97%; remaining at 9 h [13]: 97%; viability at 72 h, 10 ug/ml [23]: 94%; selectivity ratio [24]: ≤ 32; remaining at 48 h [25]: 98%; Activity [26]: 151.2 bpm; Activity [27]: Non-Toxic; viability at 72 h, 10 ug/ml [28]: 89%

From ChEMBL document CHEMBL4152290, “1H-Benzo[d]imidazoles and 3,4-dihydroquinazolin-4-ones: Design, synthesis and antitubercular activity” (Eur J Med Chem, 2018)
